Source: ChEMBL document CHEMBL1158361, “Discovering novel quercetin-3-O-amino acid-esters as a new class of Src tyrosine kinase inhibitors” (Eur J Med Chem, 2009)

Assays:
[1] = target: T1, Proto-oncogene tyrosine-protein kinase Src (Homo sapiens, UniProt P12931); assay: Inhibition of Src
Procedure, shortened: (§1)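 Wells were precoated with 20 μg/mL poly(Glu,Tyr)4:1 substrate, then given an 8 μM ATP solution (added concentration) and compound. Purified EGFR or Src in kinase buffer ran for 60 min at 37 °C, in triplicate, with 0.1% DMSO as negative control. Phosphotyrosine was detected with PY99, HRP anti-mouse IgG and o-phenylenediamine/H2O2 at A490. Inhibition % = [1 − A490/A490 control] × 100, and IC50 was taken from inhibition curves.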

[2] = target: T1, Proto-oncogene tyrosine-protein kinase Src; assay: Inhibition of Src at 10 uM; procedure, shortened: as §1
[3] = target: Epidermal growth factor receptor (Homo sapiens) (UniProt P00533); assay: Inhibition of EGFR at 10 uM; procedure, shortened: as §1
Epidermal growth factor receptor (Homo sapiens), sequence (P00533 whole entry): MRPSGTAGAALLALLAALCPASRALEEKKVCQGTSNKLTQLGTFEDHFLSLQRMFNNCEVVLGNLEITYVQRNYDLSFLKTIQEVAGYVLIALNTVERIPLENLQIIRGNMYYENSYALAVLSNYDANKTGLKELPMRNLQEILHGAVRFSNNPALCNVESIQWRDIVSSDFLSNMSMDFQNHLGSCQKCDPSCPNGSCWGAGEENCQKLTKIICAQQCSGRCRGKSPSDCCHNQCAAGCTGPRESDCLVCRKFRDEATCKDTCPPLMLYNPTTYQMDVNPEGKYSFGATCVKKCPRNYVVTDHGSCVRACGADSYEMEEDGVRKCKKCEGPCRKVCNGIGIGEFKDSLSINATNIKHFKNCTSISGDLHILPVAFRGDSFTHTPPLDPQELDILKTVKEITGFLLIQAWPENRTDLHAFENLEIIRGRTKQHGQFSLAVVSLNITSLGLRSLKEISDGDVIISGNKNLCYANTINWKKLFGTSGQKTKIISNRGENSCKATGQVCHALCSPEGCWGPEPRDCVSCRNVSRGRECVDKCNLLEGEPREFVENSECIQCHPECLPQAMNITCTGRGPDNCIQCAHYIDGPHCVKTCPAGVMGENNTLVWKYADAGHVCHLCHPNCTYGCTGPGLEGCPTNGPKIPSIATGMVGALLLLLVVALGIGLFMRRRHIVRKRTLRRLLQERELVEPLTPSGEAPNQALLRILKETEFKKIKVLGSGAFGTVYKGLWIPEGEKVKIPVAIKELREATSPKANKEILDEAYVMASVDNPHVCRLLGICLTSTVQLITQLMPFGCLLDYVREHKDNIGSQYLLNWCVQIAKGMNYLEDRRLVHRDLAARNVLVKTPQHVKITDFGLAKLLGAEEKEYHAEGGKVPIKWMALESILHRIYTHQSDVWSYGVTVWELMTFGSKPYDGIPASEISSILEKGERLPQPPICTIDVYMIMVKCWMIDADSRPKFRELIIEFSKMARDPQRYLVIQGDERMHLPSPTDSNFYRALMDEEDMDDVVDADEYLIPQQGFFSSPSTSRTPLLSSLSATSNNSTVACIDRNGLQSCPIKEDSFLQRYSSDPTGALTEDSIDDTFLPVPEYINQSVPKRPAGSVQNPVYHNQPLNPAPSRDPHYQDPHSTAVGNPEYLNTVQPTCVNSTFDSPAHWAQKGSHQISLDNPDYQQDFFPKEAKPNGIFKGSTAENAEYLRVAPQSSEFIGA

T1 sequence (P12931 2-536 limits assumed): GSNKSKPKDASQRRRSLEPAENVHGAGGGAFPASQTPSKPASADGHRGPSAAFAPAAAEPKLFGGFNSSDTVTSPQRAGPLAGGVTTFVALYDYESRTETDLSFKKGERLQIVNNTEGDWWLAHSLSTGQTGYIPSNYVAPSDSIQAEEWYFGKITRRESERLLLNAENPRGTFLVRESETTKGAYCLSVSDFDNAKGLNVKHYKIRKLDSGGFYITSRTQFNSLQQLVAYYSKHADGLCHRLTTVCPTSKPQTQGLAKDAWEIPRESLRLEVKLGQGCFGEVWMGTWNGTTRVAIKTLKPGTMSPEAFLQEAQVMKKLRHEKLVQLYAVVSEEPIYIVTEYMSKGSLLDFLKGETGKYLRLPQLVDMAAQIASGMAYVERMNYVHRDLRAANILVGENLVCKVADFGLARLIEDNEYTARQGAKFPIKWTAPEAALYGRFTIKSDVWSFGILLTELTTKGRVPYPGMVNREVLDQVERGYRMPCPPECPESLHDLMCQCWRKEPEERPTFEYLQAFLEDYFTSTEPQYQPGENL

SMILES	IC50 [1] [µM]	inhibition [2] [%]	inhibition [3] [%]
CC(C)(C)OC(=O)NCC(=O)Oc1c(-c2ccc(O)c(O)c2)oc2cc(O)cc(O)c2c1=O	3.3	76.2	43.2
C[C@H](O)[C@@H](NC(=O)OC(C)(C)C)C(=O)Oc1c(-c2ccc(O)c(O)c2)oc2cc(O)cc(O)c2c1=O	4.9	71	34.6
C[C@@H](O)[C@H](NC(=O)OC(C)(C)C)C(=O)Oc1c(-c2ccc(O)c(O)c2)oc2cc(O)cc(O)c2c1=O	3.5	76.1	36.8
CC(C)C[C@H](NC(=O)OC(C)(C)C)C(=O)Oc1c(-c2ccc(O)c(O)c2)oc2cc(O)cc(O)c2c1=O	4.2	55.4	30.4
CC(=O)N1CCC[C@H]1C(=O)Oc1c(-c2ccc(O)c(O)c2)oc2cc(O)cc(O)c2c1=O	–	24.3	21
COc1cc2ncnc(Nc3ccc(OCc4ccccc4)cc3)c2cc1OC	–	–	97.2
CC(C)[C@H](NC(=O)OC(C)(C)C)C(=O)Oc1c(-c2ccc(O)c(O)c2)oc2cc(O)cc(O)c2c1=O	7.4	52.5	21
CC(=O)N[C@@H](Cc1ccccc1)C(=O)Oc1c(-c2ccc(O)c(O)c2)oc2cc(O)cc(O)c2c1=O	5.9	60.5	20.9
CC(C)C[C@@H](NC(=O)OC(C)(C)C)C(=O)Oc1c(-c2ccc(O)c(O)c2)oc2cc(O)cc(O)c2c1=O	–	44.5	29.2
CC(C)(C)OC(=O)N[C@@H](Cc1ccccc1)C(=O)Oc1c(-c2ccc(O)c(O)c2)oc2cc(O)cc(O)c2c1=O	–	40.9	35.9
CC(C)[C@@H](NC(=O)OC(C)(C)C)C(=O)Oc1c(-c2ccc(O)c(O)c2)oc2cc(O)cc(O)c2c1=O	–	40.7	22.3
O=c1c(O)c(-c2ccc(O)c(O)c2)oc2cc(O)cc(O)c12 [QUERCETIN]	15	–	–
CC(=O)N[C@@H](CC(C)C)C(=O)Oc1c(-c2ccc(O)c(O)c2)oc2cc(O)cc(O)c2c1=O	–	39	25.9
CC(C)(C)OC(=O)N[C@@H](Cc1c[nH]c2ccccc12)C(=O)Oc1c(-c2ccc(O)c(O)c2)oc2cc(O)cc(O)c2c1=O	–	44.4	15.6
CC(C)(C)OC(=O)N1CCC[C@H]1C(=O)Oc1c(-c2ccc(O)c(O)c2)oc2cc(O)cc(O)c2c1=O	–	27.7	19.3
CC(C)(C)OC(=O)N[C@@H](CC(N)=O)C(=O)Oc1c(-c2ccc(O)c(O)c2)oc2cc(O)cc(O)c2c1=O	9.9	50.8	23.8
C[C@H](NC(=O)OC(C)(C)C)C(=O)Oc1c(-c2ccc(O)c(O)c2)oc2cc(O)cc(O)c2c1=O	6.5	51.4	35.9
CC(C)(C)n1nc(-c2ccc(Cl)cc2)c2c(N)ncnc21	–	99	–
